Source: paper PMC11911394 (Nature Communications, 2025)

Key:
[1] = assay type: physicochemical; settings: exciting with red light
Outline: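 Steady-state UV-Vis absorption and fluorescence spectra were recorded on a plate reader in PBS pH 7.4 at 25 °C.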

[2] = tested on: LAMP1–mCherry–FIREtag and nir-FIREmate–KIF17; assay: nirCATCHFIRE control of lysosome positioning; assay type: cell-based; settings: HeLa cells co-expressing LAMP1–mCherry–FIREtag and nir-FIREmate–KIF17
HeLa cells = assay: Cell viability assay; assay type: cell-based; settings: at the dose used for imaging; HeLa and HEK293T (Supplementary Fig. 8)
Outline: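 HeLa cells were grown in MEM with phenol red, Glutamax I, 1 mM sodium pyruvate, 1% non-essential amino acids, 10% FBS and 1% penicillin–streptomycin at 37 °C and 5% CO₂. They were exposed to fluorogen at the indicated concentrations for 24 h. Viability was read as CellTiter-Glo luminescence on a plate reader, per kit protocol.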

nirFAST [3] = assay: nirFAST labeling kinetics in live HeLa cells; assay type: cell-based; settings: 10 µM fluorogen
zebrafish larvae = assay: Imaging of injected nirFAST-expressing HEK293T cells in zebrafish larvae; assay type: in vivo, zebrafish (Danio rerio); settings: zebrafish larvae 4 dpf, 45 min of treatment
Outline: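 HEK293T cells were transfected with a nirFAST-P2A-EGFP plasmid and, after 24 h, suspended at 10,000,000 cells/mL in serum-free DMEM. About 5–10 nL was microinjected near the heart of 2 dpf nacre larvae anesthetized with 0.02% MS-222. Larvae were raised at 28 °C, and green-positive ones were chosen. At 4 dpf they were incubated 45 min with fluorogen, anesthetized, mounted laterally in 0.8% low-melt agarose and imaged confocally.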

nirFAST [4] = assay: Characterization of nirFAST with prototypical FAST; assay type: physicochemical; settings: fluorogen bound to nirFAST
Outline: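 His-tag-purified protein came from E. coli BL21(DE3) or Rosetta(DE3)pLysS, induced overnight with 1 mM IPTG at 16 °C and isolated on Ni-NTA. Spectra were recorded in PBS pH 7.4 at 25 °C on a plate reader. Quantum yield was measured in 96-well plates against a reference fluorogen:protein complex. Protein was 40 µM, with fluorogen usually 6 to 0.375 µM, giving >99% complex.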

Compound: COc1cc(/C=C/C=C2\SC(=S)NC2=O)cc(OC)c1O [HPAR-3,5DOM, (Z)-5-((E)-3-(4-hydroxy-3,5-dimethoxyphenyl)allylidene)-2-thioxothiazolidin-4-one]
- fluorescence of free fluorogen [1]: completely non-fluorescent
- effect on lysosome positioning [2]: displacement of lysosomes from the perinuclear region to the cell periphery
- toxicity for mammalian cells (HeLa cells): non-toxic
- time to complete labeling of nirFAST after fluorogen addition (nirFAST [3]): complete within twenty seconds
- detection of nirFAST-expressing HEK293T cells in larvae (zebrafish larvae): efficiently detected

Compound: Cc1cc(/C=C2\SC(=S)NC2=O)ccc1O [HMBR]
- fluorescence activation by nirFAST (nirFAST [4]): failed to activate efficiently the fluorescence

Compound: Cc1cc(/C=C2\SC(=S)NC2=O)c(C)cc1O [HBR-2,5DM]
- fluorescence activation by nirFAST (nirFAST [4]): failed to activate efficiently the fluorescence

Compound: COc1cc(/C=C2\SC(=S)NC2=O)cc(OC)c1O [HBR-3,5DOM]
- FQY of assembly with nirFAST (nirFAST [4]): 24%

Compound: Cc1cc(/C=C2\SC(=S)NC2=O)cc(C)c1O [HBR-3,5DM]
- FQY of assembly with nirFAST (nirFAST [4]): 37%
